According to PMC4306484 (ACS Chemical Neuroscience, 2014):
pEC50: −log10 of the molar value. Marks after values point to notes of the source that are not given here. Each block holds one compound with its values, some of them ahead of it.

Experiments:
[1] = biological target: T1, rat mGlu8 (Rattus norvegicus, UniProt P70579); experiment: Calcium mobilization assay, rat mGlu8/Gα15/HEK cells; format: cell-based; conditions: for Kb / log α (affinity cooperativity) / log β (efficacy cooperativity) / log τB / α / β / τB: calcium assay
T1 sequence (P70579 34-908): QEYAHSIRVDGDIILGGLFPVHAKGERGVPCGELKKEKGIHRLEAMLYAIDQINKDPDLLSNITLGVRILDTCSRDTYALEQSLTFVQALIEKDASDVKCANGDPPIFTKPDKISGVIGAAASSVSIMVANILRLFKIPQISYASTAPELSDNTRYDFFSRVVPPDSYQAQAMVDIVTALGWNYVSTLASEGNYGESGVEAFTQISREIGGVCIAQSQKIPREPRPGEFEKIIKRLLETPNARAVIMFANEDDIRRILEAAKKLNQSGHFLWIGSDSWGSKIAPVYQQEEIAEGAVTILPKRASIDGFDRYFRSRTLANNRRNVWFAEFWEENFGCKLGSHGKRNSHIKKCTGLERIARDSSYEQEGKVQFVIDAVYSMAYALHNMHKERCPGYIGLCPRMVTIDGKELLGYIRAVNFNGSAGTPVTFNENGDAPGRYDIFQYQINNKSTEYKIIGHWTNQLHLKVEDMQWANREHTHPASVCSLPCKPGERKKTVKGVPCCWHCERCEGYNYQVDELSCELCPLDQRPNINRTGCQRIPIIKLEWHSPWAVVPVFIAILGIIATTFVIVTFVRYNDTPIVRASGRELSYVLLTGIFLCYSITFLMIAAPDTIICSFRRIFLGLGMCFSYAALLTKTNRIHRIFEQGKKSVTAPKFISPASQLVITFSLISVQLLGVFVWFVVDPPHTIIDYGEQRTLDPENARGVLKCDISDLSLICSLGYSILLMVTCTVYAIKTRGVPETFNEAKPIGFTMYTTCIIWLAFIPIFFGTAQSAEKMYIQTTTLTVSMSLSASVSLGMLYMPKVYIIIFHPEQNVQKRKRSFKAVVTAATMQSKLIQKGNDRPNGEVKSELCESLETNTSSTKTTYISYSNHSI

[2] = biological target: T1, rat mGlu8; experiment: Thallium flux assay, HEK293 cells expressing rat mGlu8 and GIRK1/2 channels; format: cell-based
[3] = tested on: SC-CA1 synapse; experiment: Extracellular field potential recordings; design: species or system C57BL6/J mice; conditions: for effect on fEPSP slope: agonist alone: 3 μM LSP1-2111, 1 μM DCPG or 30 μM LSP4-2022
Summary of the method: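 Coronal hippocampal slices (400 μm) from six-week-old male mice anesthetized with isoflurane, cut in ice-cold sucrose solution. Slices recovered in NMDG-HEPES (15 min, 32 °C), then in ACSF (≥1 h, RT), and were perfused with 32 °C ACSF. CA1 stratum radiatum recordings used paired pulses (100 μs, 20 ms apart, 0.05 Hz). After 10 min baseline, drugs in ACSF were given for 5 or 10 min; PAM was preapplied 5 min, then coapplied with agonist. Slopes from three sweeps were averaged and normalized to predrug baseline. Paired-pulse ratio was second/first slope. N = 3–4; mean ± SEM.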

[4] = biological target: human mGlu4 (Homo sapiens, UniProt Q14833); experiment: Calcium mobilization assay, human mGlu4/Gqi5/CHO cells; format: cell-based; conditions: for Kb / log α (affinity cooperativity) / log β (efficacy cooperativity) / α / β: calcium assay
Chain of human mGlu4 (Q14833 33-912): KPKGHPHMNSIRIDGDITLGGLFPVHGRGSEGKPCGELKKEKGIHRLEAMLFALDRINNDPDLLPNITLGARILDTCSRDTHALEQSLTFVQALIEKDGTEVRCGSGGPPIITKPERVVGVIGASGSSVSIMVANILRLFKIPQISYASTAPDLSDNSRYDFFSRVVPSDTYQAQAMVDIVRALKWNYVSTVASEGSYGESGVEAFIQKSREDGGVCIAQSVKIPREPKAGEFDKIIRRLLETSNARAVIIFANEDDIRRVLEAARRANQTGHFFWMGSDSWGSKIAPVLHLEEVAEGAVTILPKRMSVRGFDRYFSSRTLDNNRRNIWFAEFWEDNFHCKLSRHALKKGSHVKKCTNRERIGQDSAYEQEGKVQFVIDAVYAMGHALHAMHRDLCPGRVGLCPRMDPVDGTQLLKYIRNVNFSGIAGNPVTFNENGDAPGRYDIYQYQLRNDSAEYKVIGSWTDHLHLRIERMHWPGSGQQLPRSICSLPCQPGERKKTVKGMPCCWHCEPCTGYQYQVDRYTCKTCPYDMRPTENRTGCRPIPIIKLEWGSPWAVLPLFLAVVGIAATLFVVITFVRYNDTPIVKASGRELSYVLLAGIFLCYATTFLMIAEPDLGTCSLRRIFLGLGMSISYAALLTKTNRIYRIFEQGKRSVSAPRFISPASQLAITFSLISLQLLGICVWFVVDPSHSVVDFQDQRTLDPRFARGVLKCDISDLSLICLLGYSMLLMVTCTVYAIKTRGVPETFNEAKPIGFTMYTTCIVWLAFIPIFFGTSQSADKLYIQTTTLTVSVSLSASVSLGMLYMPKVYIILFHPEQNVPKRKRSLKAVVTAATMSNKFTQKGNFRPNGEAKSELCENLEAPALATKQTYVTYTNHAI

[5] = biological target: rat mGlu2 (Rattus norvegicus, UniProt P31421); experiment: Fold-shift assay in rat mGlu2/Gα15-expressing cells; format: cell-based; conditions: listed as VU0155094
Chain of rat mGlu2 (P31421 19-872): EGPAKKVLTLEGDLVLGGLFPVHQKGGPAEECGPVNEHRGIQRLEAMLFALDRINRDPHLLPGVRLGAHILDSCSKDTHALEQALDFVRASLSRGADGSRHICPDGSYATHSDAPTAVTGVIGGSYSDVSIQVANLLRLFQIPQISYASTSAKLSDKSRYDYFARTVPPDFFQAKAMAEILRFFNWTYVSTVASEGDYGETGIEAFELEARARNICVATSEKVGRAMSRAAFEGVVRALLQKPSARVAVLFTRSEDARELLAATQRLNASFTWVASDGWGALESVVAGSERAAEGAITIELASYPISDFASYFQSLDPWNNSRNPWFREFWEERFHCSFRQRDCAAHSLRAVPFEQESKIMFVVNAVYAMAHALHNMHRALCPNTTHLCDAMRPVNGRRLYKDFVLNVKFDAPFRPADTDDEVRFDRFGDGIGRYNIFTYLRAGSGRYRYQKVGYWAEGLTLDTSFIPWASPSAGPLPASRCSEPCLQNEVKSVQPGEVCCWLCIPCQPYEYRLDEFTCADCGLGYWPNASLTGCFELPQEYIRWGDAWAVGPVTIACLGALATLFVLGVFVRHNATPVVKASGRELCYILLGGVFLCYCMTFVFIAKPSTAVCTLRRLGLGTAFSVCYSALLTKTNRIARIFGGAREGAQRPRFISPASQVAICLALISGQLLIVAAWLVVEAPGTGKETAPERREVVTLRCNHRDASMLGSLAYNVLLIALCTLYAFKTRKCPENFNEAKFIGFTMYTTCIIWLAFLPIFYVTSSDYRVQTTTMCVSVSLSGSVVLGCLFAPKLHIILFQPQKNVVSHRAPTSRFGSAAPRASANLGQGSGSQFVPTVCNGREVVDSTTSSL

[6] = biological target: rat mGlu7 (Rattus norvegicus, UniProt P35400); experiment: Calcium mobilization assay, rat mGlu7/Gα15/HEK cells; format: cell-based; conditions: for Kb / log α (affinity cooperativity) / log β (efficacy cooperativity) / log τB / α / β / τB: calcium assay
Chain of rat mGlu7 (P35400 35-915): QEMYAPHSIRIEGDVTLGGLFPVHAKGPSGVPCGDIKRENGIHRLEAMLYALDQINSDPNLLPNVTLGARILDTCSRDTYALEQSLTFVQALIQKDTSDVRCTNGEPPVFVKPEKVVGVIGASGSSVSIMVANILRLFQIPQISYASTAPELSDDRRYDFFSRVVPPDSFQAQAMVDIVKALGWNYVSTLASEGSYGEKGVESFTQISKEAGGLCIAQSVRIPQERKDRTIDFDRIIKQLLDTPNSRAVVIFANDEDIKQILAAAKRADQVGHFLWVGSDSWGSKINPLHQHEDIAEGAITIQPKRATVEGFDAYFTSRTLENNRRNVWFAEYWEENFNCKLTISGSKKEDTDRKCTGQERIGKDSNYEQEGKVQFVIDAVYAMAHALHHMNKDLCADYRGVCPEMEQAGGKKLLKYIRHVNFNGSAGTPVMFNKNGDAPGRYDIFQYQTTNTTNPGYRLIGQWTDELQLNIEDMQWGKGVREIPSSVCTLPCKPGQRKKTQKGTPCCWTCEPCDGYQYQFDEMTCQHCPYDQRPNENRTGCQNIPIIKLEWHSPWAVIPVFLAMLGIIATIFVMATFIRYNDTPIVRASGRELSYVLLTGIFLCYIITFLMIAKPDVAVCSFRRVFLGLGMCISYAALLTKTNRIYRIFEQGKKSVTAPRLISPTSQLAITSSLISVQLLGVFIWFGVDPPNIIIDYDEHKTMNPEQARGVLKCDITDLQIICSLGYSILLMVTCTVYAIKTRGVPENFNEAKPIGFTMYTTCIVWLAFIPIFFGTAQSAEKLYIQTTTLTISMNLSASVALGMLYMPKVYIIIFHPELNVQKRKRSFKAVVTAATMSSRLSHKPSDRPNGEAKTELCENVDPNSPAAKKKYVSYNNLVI

[7] = biological target: mGlu4 (Rattus norvegicus, UniProt P31423); experiment: Thallium flux assay, cells expressing mGlu4 and GIRK1/2; format: cell-based; conditions: GIRK assay
Chain of mGlu4 (P31423 33-912): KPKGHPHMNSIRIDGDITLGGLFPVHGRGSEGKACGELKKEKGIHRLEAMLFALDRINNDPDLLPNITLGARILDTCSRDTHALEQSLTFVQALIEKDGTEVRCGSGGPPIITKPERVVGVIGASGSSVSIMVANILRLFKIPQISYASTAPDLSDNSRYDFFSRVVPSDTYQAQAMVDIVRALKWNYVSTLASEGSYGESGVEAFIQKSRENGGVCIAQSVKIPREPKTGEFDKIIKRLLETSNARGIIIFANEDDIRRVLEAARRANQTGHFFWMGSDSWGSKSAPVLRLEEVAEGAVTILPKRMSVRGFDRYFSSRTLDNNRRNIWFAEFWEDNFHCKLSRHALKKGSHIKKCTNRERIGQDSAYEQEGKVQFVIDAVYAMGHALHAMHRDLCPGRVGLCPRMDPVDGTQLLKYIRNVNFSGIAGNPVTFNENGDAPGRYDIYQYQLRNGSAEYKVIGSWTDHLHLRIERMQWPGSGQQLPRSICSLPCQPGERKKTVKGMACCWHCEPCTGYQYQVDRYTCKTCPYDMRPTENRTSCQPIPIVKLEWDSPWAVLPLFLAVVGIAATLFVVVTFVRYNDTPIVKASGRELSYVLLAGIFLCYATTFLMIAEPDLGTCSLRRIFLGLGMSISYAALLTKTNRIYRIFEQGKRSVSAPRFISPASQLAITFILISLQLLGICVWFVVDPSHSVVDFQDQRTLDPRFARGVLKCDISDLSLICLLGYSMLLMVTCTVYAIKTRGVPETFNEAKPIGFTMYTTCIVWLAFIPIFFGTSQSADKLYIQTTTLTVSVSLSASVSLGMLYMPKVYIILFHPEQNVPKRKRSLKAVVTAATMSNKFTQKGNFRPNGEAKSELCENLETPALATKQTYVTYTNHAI

- log αβ (combined cooperativity) ([7]; agonist Glu): 0.54 ± 0.06 ^i
- αβ ([7]; agonist Glu): 3.5
- log αβ (combined cooperativity) ([7]; agonist L-AP4): 0.58 ± 0.04 ^j
- αβ ([7]; agonist L-AP4): 3.8
- log αβ (combined cooperativity) ([7]; agonist LSP4-2022): 0.54 ± 0.003 ^k
- αβ ([7]; agonist LSP4-2022): 3.5
- Kb ([7]; agonist Glu): 0.306 µM
- Kb ([7]; agonist L-AP4): 0.304 µM
- Kb ([7]; agonist LSP4-2022): 0.268 µM
Compound: O=C(Nc1ccc(Oc2ccc(Cl)cn2)c(Cl)c1)c1ccccn1 [Compound 20, N-(3-chloro-4-((5-chloropyridin-2-yl)oxy)phenyl)picolinamide]

- fold lower affinity compared to glutamate ([1]; calcium): 10 fold
- Fold ΔpKA vs. Glu (fold higher affinity than glutamate) ([4]; calcium): 9 fold
Compound: N[C@@H](CCP(=O)(O)C(O)c1ccc(OCC(=O)O)cc1)C(=O)O (stereo partly drawn) [LSP4-2022, (2S)-2-amino-4-(((4-(carboxymethoxy)phenyl)(hydroxy)methyl)(hydroxy)phosphoryl)butanoic acid, reference compound]
- effect on paired-pulse ratio ([3]; 30 μM LSP4-2022 alone): causes an increase in paired-pulse ratio
- effect on fEPSP slope [3]: causes a decrease in the fEPSP slope

More lines, now with the values behind:

Compound: COC(=O)c1ccc(-n2c(C)cc(C(=O)CSc3ccc(NC(C)=O)cc3)c2C)cc1 [Compound 1, methyl 4-(3-(2-((4-acetamidophenyl)thio)acetyl)-2,5-dimethyl-1H-pyrrol-1-yl)benzoate]
- Kb ([1]; agonist Glu): 8.6 µM
- Kb ([1]; agonist L-AP4): 14.7 µM
- Kb ([1]; agonist LSP4-2022): 14 µM
- log α (affinity cooperativity) ([1]; agonist Glu): 0.61 ± 0.39
- log β (efficacy cooperativity) ([1]; agonist Glu): 0.08 ± 0.02 ^h
- log τB ([1]; agonist Glu): –0.12 ± 0.03
- α ([1]; agonist Glu): 4.1
- β ([1]; agonist Glu): 1.2
- τB ([1]; agonist Glu): 0.75
- log α (affinity cooperativity) ([1]; agonist L-AP4): 0.92 ± 0.08 ^k
- log β (efficacy cooperativity) ([1]; agonist L-AP4): 0.05 ± 0.03 ^i
- log τB ([1]; agonist L-AP4): –0.14 ± 0.04
- α ([1]; agonist L-AP4): 8.3
- β ([1]; agonist L-AP4): 1.1
- τB ([1]; agonist L-AP4): 0.73
- log α (affinity cooperativity) ([1]; agonist LSP4-2022): 0.93 ± 0.06 ^l
- log β (efficacy cooperativity) ([1]; agonist LSP4-2022): 0.05 ± 0.06 ^j
- log τB ([1]; agonist LSP4-2022): –0.10 ± 0.06
- α ([1]; agonist LSP4-2022): 8.6
- β ([1]; agonist LSP4-2022): 1.1
- τB ([1]; agonist LSP4-2022): 0.80
- pEC50 [2]: 5.79
- agonist activity in the absence of glutamate [2]: did not exhibit agonist activity
- effect on paired-pulse ratio ([3]; PAM and LSP4-2022 applied together): increases the paired-pulse ratio
- Kb ([4]; KB, agonist Glu): 13.3 µM
- Kb ([4]; KB, agonist L-AP4): 13.2 µM
- Kb ([4]; KB, agonist LSP4-2022): 10.6 µM
- log α (affinity cooperativity) ([4]; agonist Glu): 0.28 ± 0.07
- log β (efficacy cooperativity) ([4]; agonist Glu): 0.16 ± 0.08 ^f ^h
- α ([4]; agonist Glu): 1.9
- β ([4]; agonist Glu): 1.4
- log α (affinity cooperativity) ([4]; agonist L-AP4): –0.15 ± 0.30 ^k
- log β (efficacy cooperativity) ([4]; agonist L-AP4): 0.67 ± 0.27 ^f ^i
- α ([4]; agonist L-AP4): 0.71
- β ([4]; agonist L-AP4): 4.7
- log α (affinity cooperativity) ([4]; agonist LSP4-2022): 0.17 ± 0.13 ^l
- log β (efficacy cooperativity) ([4]; agonist LSP4-2022): 0.33 ± 0.07 ^j
- α ([4]; agonist LSP4-2022): 1.5
- β ([4]; agonist LSP4-2022): 2.1
- Kb ([4]; pKB, agonist L-AP4, eq 2): 13.2 µM
- shift of glutamate concentration-response (PAM or NAM activity) at mGlu2 [5]: inactive
- Kb ([6]; KB, agonist LSP4-2022): 8 µM
- fold greater modulator affinity with L-AP4 than with glutamate as agonist ([6]; calcium): 4 fold
- log α (affinity cooperativity) ([6]; agonist Glu): 0.58 ± 0.13
- log β (efficacy cooperativity) ([6]; agonist Glu): 0.68 ± 0.12 ^g ^h
- log τB ([6]; agonist Glu): –0.17 ± 0.03
- α ([6]; agonist Glu): 3.8
- β ([6]; agonist Glu): 4.8
- τB ([6]; agonist Glu): 0.81
- log α (affinity cooperativity) ([6]; agonist L-AP4): 0.39 ± 0.21
- log β (efficacy cooperativity) ([6]; agonist L-AP4): 0.07 ± 0.03 ^g ^i
- log τB ([6]; agonist L-AP4): –0.09 ± 0.04
- α ([6]; agonist L-AP4): 2.4
- β ([6]; agonist L-AP4): 1.2
- log α (affinity cooperativity) ([6]; agonist LSP4-2022): 0.82 ± 0.26 ^l
- log β (efficacy cooperativity) ([6]; agonist LSP4-2022): –0.10 ± 0.10 ^g ^j
- log τB ([6]; agonist LSP4-2022): –0.22 ± 0.06
- α ([6]; agonist LSP4-2022): 6.6
- β ([6]; agonist LSP4-2022): 0.8
- τB ([6]; agonist LSP4-2022): 0.61
- Kb ([6]; pKB, agonist Glu, eq 2): 17 µM
- Kb ([6]; pKB, agonist L-AP4, eq 2): 4.17 µM

Compound: N[C@H](C(=O)O)c1ccc(C(=O)O)c(C(=O)O)c1 [DCPG, (S)-3,4-dicarboxyphenylglycine]
- effect on fEPSP slope [3]: has no effect on fEPSP slope

Compound: COc1cc(C(O)P(=O)(O)CC[C@H](N)C(=O)O)cc([N+](=O)[O-])c1O (stereo partly drawn) [LSP1-2111, (2S)-2-amino-4-[hydroxy[hydroxy(4-hydroxy-3-methoxy-5-nitro-phenyl)methyl]phosphoryl]butanoic acid]
- effect on fEPSP slope [3]: has no effect on fEPSP slope
